Source: ChEMBL document CHEMBL1136773, “Bridged bicyclic cores containing a 1,1-diarylethylene motif are high-affinity subtype-selective ligands for the estrogen receptor” (J Med Chem, 2003)

Assays:
[1] = target: Estrogen receptor beta (Homo sapiens) (UniProt Q92731); experiment: Transcriptional antagonistic efficacy against ERbeta at 10e-6 M by cotransfectio in HEC-1 cells; assay type: functional, cell-based
Procedure, shortened: (§1)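 Cotransfection in HEC-1 cells as for agonism: ERα or ERβ vector, 2ERE-pS2-Luc reporter, β-galactosidase control, lipofectin for 5 h. Ligand at 10^-6 M was given together with 10^-9 M estradiol for 24 h. Luciferase activity was normalized to β-galactosidase and expressed relative to 10^-9 M estradiol alone, set at 100%.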

[2] = target: Estrogen receptor beta (Homo sapiens) (UniProt Q92731); experiment: Binding affinity for purified human Estrogen receptor beta was determined using a competitive radiometric binding assay with estradiol
[3] = target: Estrogen receptor beta (Homo sapiens) (UniProt Q92731); experiment: Transcriptional agonistic efficacy against ER beta at 10e-6 M was determined by cotransfection in HEC-1 cells; assay type: functional, cell-based
Procedure, shortened: (§2)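 HEC-1 cells were grown in charcoal dextran-treated calf serum medium without phenol red. They were lipofected for 5 h at 37 °C with ERα or ERβ expression vector, 2ERE-pS2-Luc reporter and pCMV β-galactosidase control. Agonist screen used 10^-8 and 10^-6 M ligand for 24 h. Read-out is luciferase corrected by β-galactosidase, expressed as % of the 10^-9 M estradiol response.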

[4] = target: T1, Estrogen receptor (Homo sapiens) (UniProt P03372); experiment: Transcriptional agonistic efficacy against ER alpha at 10e-8 M by cotransfection in HEC-1 cells; assay type: functional, cell-based; procedure, shortened: as §2
T1 sequence (whole entry): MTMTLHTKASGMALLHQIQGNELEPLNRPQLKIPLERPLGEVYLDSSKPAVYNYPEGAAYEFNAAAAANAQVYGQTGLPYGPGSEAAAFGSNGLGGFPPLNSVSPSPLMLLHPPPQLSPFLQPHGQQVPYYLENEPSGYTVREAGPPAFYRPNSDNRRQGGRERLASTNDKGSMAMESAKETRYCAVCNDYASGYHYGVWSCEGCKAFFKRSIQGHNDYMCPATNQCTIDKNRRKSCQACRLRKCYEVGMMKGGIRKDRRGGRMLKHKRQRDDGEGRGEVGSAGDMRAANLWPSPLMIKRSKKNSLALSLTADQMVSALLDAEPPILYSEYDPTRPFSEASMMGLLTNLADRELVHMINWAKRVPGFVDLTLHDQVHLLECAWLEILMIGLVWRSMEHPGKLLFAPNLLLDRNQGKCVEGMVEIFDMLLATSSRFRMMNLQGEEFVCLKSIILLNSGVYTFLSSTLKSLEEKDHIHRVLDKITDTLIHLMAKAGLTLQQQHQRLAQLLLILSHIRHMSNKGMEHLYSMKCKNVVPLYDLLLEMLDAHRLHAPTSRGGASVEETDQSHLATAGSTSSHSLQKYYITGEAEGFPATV

[5] = target: Estrogen receptor beta (Homo sapiens) (UniProt Q92731); experiment: Transcriptional agonistic efficacy against ER beta at 10e-8 M by cotransfection in HEC-1 cells; assay type: functional, cell-based; procedure, shortened: as §2
[6] = target: T1, Estrogen receptor (Homo sapiens); experiment: Transcriptional antagonistic efficacy agains ER alpha at 10e-6 M by cotransfection in HEC-1 cells; assay type: functional, cell-based; procedure, shortened: as §1
[7] = target: Estrogen receptor (Homo sapiens) (UniProt Q92731+P03372); experiment: Ratio of binding affinity for purified human estrogen beta receptors to that of binding affinity for purified human estrogen alpha receptors.
[8] = target: T1, Estrogen receptor (Homo sapiens); experiment: Transcriptional agonistic efficacy against ER alpha at 10e-6 M by cotransfection in HEC-1 cells; assay type: functional, cell-based; procedure, shortened: as §2
[9] = target: T1, Estrogen receptor (Homo sapiens); experiment: Binding affinity for purified human Estrogen receptor alpha was determined using a competitive radiometric binding assay with [3H]estradiol
[10] = target: Estrogen receptor beta (Homo sapiens) (UniProt Q92731); experiment: Binding affinity for purified human Estrogen receptor beta by displacement of [3H]estradiol

Estrogen receptor beta (Homo sapiens), sequence (Q92731 whole entry): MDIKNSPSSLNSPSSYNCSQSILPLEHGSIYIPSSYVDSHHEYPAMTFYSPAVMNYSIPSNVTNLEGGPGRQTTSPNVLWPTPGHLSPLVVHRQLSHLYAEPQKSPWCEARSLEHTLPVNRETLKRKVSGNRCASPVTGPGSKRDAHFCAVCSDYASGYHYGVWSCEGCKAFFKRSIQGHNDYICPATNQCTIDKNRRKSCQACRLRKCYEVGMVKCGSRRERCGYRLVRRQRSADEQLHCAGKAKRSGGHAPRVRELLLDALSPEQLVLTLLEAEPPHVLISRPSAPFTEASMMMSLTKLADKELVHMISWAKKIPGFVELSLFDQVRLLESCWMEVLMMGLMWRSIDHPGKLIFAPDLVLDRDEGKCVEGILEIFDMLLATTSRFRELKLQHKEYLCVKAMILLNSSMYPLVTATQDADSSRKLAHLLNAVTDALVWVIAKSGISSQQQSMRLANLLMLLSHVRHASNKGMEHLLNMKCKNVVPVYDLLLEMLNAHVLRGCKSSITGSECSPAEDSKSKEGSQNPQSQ

| Efficacy [1] [%] | RBA [2] [%] | Efficacy [3] [%] | Efficacy [4] [%] | Efficacy [5] [%] | Efficacy [6] [%] | Ratio [7] | Efficacy [8] [%] | RBA [9] [%] | RBA [10] [%] | Compound |
| --- | --- | --- | --- | --- | --- | --- | --- | --- | --- | --- |
| 55 | 13 | 50 | 16 | 21 | 40 | 0.87 | 41 | 15 |  | Oc1ccc(C(c2ccc(O)cc2)C2C3CCCC2CCC3)cc1 (stereo not drawn) |
|  | 9 |  |  |  |  | 2.8 |  | 3.2 |  | Oc1ccc(C(c2ccc(O)cc2)C2CCCCC2)cc1 |
| 15 | 13 | 1 | 1 | 1 | 30 | 1.4 | 4 | 9 |  | CC1(C)CC(=C(c2ccc(O)cc2)c2ccc(O)cc2)C[C@]2(C)C(C)(C)[C@H]3CC[C@@]12C3 |
| 22 | 35 | 17 | 71 | 8 | 83 | 1.1 | 80 | 31 |  | Oc1ccc(C(=C2C3CCCC2CCC3)c2ccccc2)cc1 |
| 2 | 317 | 2 | 20 | 2 | 19 | 1.3 | 20 | 243 |  | Oc1ccc(C(=C2C3CC4CC(C3)CC2C4)c2ccc(O)cc2)cc1 |
| 2 | 187 | 2 | 15 | 2 | 38 | 1.7 | 20 | 108 |  | Oc1ccc(C(=C2C3CCCC2CCC3)c2ccc(O)c(O)c2)cc1 |
| 2 | 125 | 2 | 27 | 2 | 35 | 1.3 | 26 | 97 |  | Oc1ccc(C(=C2CC3CC2C2CCCC32)c2ccc(O)cc2)cc1 (stereo not drawn) |
| 3 | 211 | 3 | 25 | 3 | 32 | 4.5 | 22 | 47 |  | Oc1ccc(C(=C2CC3CCC2C3)c2ccc(O)cc2)cc1 (stereo not drawn) |
| 13 | 8 | 3 | 5 | 2 | 18 | 0.8 | 11 | 10 |  | CC12CCC(C1)C(C)(C)C2=C(c1ccc(O)cc1)c1ccc(O)cc1 (stereo not drawn) |

Further lines, the molecule ahead of its results:

| Compound | Efficacy [1] [%] | RBA [2] [%] | Efficacy [3] [%] | Efficacy [4] [%] | Efficacy [5] [%] | Efficacy [6] [%] | Ratio [7] | Efficacy [8] [%] | RBA [9] [%] | RBA [10] [%] |
| --- | --- | --- | --- | --- | --- | --- | --- | --- | --- | --- |
| Oc1ccc(C(=C2C3CCCC2CCC3)c2ccc(O)cc2)cc1 | 2 |  | 2 | 25 | 2 | 23 | 0.59 | 22 | 513 | 301 |
| CC12CCC(CC1=C(c1ccc(O)cc1)c1ccc(O)cc1)C2(C)C (stereo not drawn) | 4 | 189 | 4 | 24 | 3 | 21 | 3.3 | 28 | 57 |  |
| Oc1ccc(C(=C2C3CCCC2CCC3)c2cccc(O)c2)cc1 |  | 89 |  |  |  |  | 1.9 |  | 46 |  |
| Oc1ccc(C(=C2C3CCCC2CCC3)c2ccc(F)cc2)cc1 | 16 |  | 10 | 58 | 7 | 65 | 1.3 | 63 | 40 | 52 |
| Oc1ccc(C(=C2CCCCC2)c2ccc(O)cc2)cc1 | 4 | 334 | 3 | 9 | 2 | 22 | 4.9 | 12 | 68 |  |
| Oc1ccc(C2(c3ccc(O)cc3)C3CCCC2CCC3)cc1 | 78 | 0.25 | 4 | 1 | 2 | 43 | 0.81 | 6 | 0.31 |  |
